Active and inactive are the calls of the source. The calls are words filed in the database; no cut-off is given here.
Columns and labels:
Adenosine receptor A1 [1] = biological target: T1, Adenosine receptor A1 (Homo sapiens, UniProt P30542); assay: Displacement of [3H]CCPA from recombinant human adenosine A1 receptor expressed in CHO cell membranes after 3 hrs by microbeta scintillation counting
T1 sequence (P30542 whole entry): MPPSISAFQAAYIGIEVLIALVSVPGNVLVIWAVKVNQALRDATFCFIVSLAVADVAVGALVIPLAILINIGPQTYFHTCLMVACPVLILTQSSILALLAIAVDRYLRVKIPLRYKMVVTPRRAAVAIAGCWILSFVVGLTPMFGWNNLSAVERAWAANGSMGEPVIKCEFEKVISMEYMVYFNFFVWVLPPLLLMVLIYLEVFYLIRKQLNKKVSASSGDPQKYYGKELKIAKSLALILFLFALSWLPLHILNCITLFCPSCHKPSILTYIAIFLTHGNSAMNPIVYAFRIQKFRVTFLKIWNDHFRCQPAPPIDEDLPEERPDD
Summary of the method: (§1)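 CHO membranes with stable human A1, A2A, A3 or rat A3 (1000g then 100 000g spin, stored -80 °C). Competition: hA1 1 nM [3H]CCPA, nonspecific with 1 mM theophylline; hA2A 10 nM [3H]NECA; hA3 1 nM [3H]HEMADO; rA3 30 nM [3H]NECA; latter three nonspecific with 100 μM R-PIA.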

[2] = Selectivity ratio of Ki for recombinant rat adenosine A3 receptor expressed in CHO cell membranes to Ki for recombinant human adenosine A3 receptor expressed in CHO cell membranes; assay type: cell-based; summary of the method: as §1
Adenosine receptor A1 [3] = biological target: T1, Adenosine receptor A1; assay: Agonist activity at recombinant human adenosine A1 receptor expressed in CHO cell membranes assessed as inhibition of forskolin-stimulated adenylyl cyclase activity after 10 mins in presence of [alpha-32P]ATP; assay type: functional, cell-based
Summary of the method: (§2)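 hA1 in CHO cell membranes (single high-speed spin, resuspended in 50 mM Tris/HCl pH 7.4, used immediately); agonist inhibition of forskolin-stimulated adenylyl cyclase; efficacy relative to CCPA as reference full agonist (100%). Geometric means with 95% confidence intervals, n = 3.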

Adenosine receptor A2b = biological target: T2, Adenosine receptor A2b (Homo sapiens, UniProt P29275); assay: Agonist activity at recombinant human adenosine A2B receptor expressed in CHO cell membranes assessed as stimulation of adenylyl cyclase activity by [alpha-32P]ATP assay; assay type: functional, cell-based
T2 sequence (P29275 whole entry): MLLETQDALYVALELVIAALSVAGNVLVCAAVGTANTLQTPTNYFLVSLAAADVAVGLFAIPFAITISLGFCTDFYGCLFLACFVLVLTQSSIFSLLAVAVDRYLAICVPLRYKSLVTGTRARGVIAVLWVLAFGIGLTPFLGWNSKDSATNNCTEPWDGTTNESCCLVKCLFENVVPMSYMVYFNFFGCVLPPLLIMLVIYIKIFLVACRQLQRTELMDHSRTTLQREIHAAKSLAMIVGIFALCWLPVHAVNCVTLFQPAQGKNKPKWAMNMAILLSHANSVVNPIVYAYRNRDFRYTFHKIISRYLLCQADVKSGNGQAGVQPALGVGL
Summary of the method: (§3)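 hA2A or hA2B in CHO cell membranes (one high-speed spin, pellet in 50 mM Tris/HCl pH 7.4, used immediately); agonist stimulation of adenylyl cyclase gives EC50; partial agonism judged as efficacy against 100 μM NECA as full agonist. Geometric means, 95% confidence intervals, n = 3.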

Adenosine receptor A2a [4] = biological target: T3, Adenosine receptor A2a (Homo sapiens, UniProt P29274); assay: Displacement of [3H]NECA from recombinant human adenosine A2A receptor expressed in CHO cell membranes after 3 hrs by microbeta scintillation counting; summary of the method: as §1
[5] = biological target: T4, Adenosine receptor A2b (Homo sapiens) (UniProt P29275); assay: Partial agonist activity at recombinant human adenosine A2B receptor expressed in CHO cell membranes assessed as stimulation of adenylyl cyclase activity by [alpha-32P]ATP assay relative to NECA; assay type: functional, cell-based; summary of the method: as §3
T4 sequence (whole entry): T2 sequence (P29275 whole entry)

Adenosine receptor A3 [6] = biological target: T5, Adenosine receptor A3 (Homo sapiens, UniProt P0DMS8); assay: Displacement of [3H]HEMADO from recombinant human adenosine […] receptor expressed in CHO cell membranes after 3 hrs by microbeta scintillation counting; summary of the method: as §1
T5 sequence (P0DMS8 whole entry): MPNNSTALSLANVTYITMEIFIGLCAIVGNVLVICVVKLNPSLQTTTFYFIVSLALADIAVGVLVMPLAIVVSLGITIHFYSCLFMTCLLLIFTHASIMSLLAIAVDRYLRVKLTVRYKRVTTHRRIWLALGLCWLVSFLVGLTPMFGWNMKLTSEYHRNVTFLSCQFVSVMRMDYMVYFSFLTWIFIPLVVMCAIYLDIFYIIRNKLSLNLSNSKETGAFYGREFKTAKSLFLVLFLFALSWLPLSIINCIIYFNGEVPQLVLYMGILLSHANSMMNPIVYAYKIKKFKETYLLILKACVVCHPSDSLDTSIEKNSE

[7] = biological target: T6, Adenosine receptor A1 (Homo sapiens) (UniProt P30542); assay: Agonist activity at recombinant human adenosine A1 receptor expressed in CHO cell membranes assessed as inhibition of forskolin-stimulated adenylyl cyclase activity after 10 mins relative to CCPA; assay type: functional, cell-based; summary of the method: as §2
T6 sequence (whole entry): T1 sequence (P30542 whole entry)

Adenosine receptor A2a [8] = biological target: T3, Adenosine receptor A2a; assay: Agonist activity at recombinant human adenosine A2A receptor expressed in CHO cell membranes assessed as stimulation of adenylyl cyclase activity by [alpha-32P]ATP assay; assay type: functional, cell-based; summary of the method: as §3
Adenosine receptor A3 [9] = biological target: T5, Adenosine receptor A3; assay: Antagonist activity at recombinant human adenosine A3 receptor expressed in CHO cell membranes assessed as reversal of NECA-mediated inhibition of adenylyl cyclase activity after 10 mins by [alpha-32P]ATP assay; assay type: functional, cell-based
Homo sapiens [10] = species: Homo sapiens; assay: Selectivity ratio of Ki for recombinant human adenosine A2A receptor expressed in CHO cell membranes to Ki for recombinant human adenosine A3 receptor expressed in CHO cell membranes; assay type: cell-based; summary of the method: as §1
Adenosine receptor A3 [11] = biological target: T7, Adenosine receptor A3 (Rattus norvegicus, UniProt P28647); assay: Displacement of [3H]NECA from recombinant rat adenosine A3 receptor expressed in CHO cell membranes after 3 hrs by microbeta scintillation counting; summary of the method: as §1
T7 sequence (P28647 whole entry): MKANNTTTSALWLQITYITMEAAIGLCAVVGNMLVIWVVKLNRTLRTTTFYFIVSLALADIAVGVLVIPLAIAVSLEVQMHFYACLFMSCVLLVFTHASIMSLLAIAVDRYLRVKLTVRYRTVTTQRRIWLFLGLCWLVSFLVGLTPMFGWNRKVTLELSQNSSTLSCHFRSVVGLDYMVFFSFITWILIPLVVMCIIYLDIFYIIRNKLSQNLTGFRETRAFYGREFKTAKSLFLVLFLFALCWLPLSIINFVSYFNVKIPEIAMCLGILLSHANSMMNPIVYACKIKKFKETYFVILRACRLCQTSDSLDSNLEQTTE

Homo sapiens [12] = species: Homo sapiens; assay: Selectivity ratio of Ki for recombinant human adenosine A2A receptor expressed in CHO cell membranes to Ki for recombinant human adenosine A1 receptor expressed in CHO cell membranes; assay type: cell-based; summary of the method: as §1
Adenosine receptor A2a [13] = biological target: T3, Adenosine receptor A2a; assay: Agonist activity at recombinant human adenosine A2A receptor expressed in CHO cell membranes assessed as stimulation of adenylyl cyclase activity relative to NECA; assay type: functional, cell-based; summary of the method: as §3
[14] = biological target: Adenosine receptors; A1 & A3 (Homo sapiens) (UniProt P30542+P0DMS8); assay: Selectivity ratio of Ki for recombinant human adenosine A3 receptor expressed in CHO cell membranes to Ki for recombinant human adenosine A1 receptor expressed in CHO cell membranes; assay type: cell-based; summary of the method: as §1
Mus musculus [15] = assay: Antinociceptive activity in formalin induced nociceptive mouse model assessed as reduction in nociceptive behavior at 0.5 mg/kg, ip administered 10 mins prior to formalin induction measured for 15 to 60 mins; assay type: functional, organism-based
Summary of the method: (§4)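 Mice, randomized, n = 8–10 per group; ip compound or vehicle (10% DMSO in 0.9% NaCl) 10 min before formalin (1.25% in saline, 30 μL) into dorsal hind paw. Lifting, licking, shaking, flinching timed every 5 min for 60 min; phase 1 0–7 min, phase 2 15–60 min; mean ± SEM.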

Mus musculus [16] = assay: Antinociceptive activity in formalin induced nociceptive mouse model assessed as reduction in nociceptive behavior at 0.5 mg/kg, ip administered 10 mins prior to formalin induction measured up to 7 mins; assay type: functional, organism-based; summary of the method: as §4
Mus musculus [17] = assay: Antinociceptive activity in formalin induced nociceptive mouse model assessed as reduction in nociceptive behavior at 1 mg/kg, ip administered 10 mins prior to formalin induction measured for 15 to 60 mins in presence of adenosine A3 agonist 2Cl-IBMECA; assay type: functional, organism-based; summary of the method: as §4
Mus musculus [18] = assay: Antinociceptive activity in formalin induced nociceptive mouse model assessed as reduction in nociceptive behavior at 1 mg/kg, ip administered 10 mins prior to formalin induction measured up to 7 mins in presence of adenosine A3 agonist 2Cl-IBMECA; assay type: functional, organism-based; summary of the method: as §4
[19] = Lipophilicity, log P of the compound; assay type: physicochemical; settings: octanol/water
Mus musculus [20] = assay: Antinociceptive activity in formalin induced nociceptive mouse model at 1 mg/kg, ip administered 10 mins prior to formalin induction measured up to 60 mins; assay type: functional, organism-based; summary of the method: as §4

T3 sequence (P29274 whole entry): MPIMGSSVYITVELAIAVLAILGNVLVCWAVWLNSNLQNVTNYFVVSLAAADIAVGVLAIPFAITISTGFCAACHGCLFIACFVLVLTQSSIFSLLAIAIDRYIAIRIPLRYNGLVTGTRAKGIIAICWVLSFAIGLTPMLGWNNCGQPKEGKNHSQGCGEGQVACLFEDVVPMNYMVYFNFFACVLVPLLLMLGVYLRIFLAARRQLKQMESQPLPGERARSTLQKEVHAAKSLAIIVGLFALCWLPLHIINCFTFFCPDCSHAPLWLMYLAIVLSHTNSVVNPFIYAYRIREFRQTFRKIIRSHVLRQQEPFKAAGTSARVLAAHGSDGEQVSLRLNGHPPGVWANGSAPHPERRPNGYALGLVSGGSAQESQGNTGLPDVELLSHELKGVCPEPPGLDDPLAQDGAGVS

Row | Compound | Ki (Adenosine receptor A1 [1]) [nM] | EC50 (Adenosine receptor A1 [3]) [nM] | EC50 (Adenosine receptor A2b) [nM] | Ki (Adenosine receptor A2a [4]) [nM] | Activity [5] [%] | Ki (Adenosine receptor A3 [6]) [nM] | Efficacy [7] [%] | EC50 (Adenosine receptor A2a [8]) [nM] | EC50 (Adenosine receptor A3 [9]) [nM] | Ki (Adenosine receptor A3 [11]) [nM] | Efficacy (Adenosine receptor A2a [13]) [%] | Ratio Ki [14] | Ratio Ki [2] | Ratio Ki (Homo sapiens [10]) | Ratio Ki (Homo sapiens [12]) | Activity (Mus musculus [15]) | Activity (Mus musculus [16]) | also measured
1 | O[C@@H]1[C@H](O)[C@@H](CCl)O[C@H]1n1cnc2c(NC3C[C@@H]4CC[C@@H]3C4)ncnc21 (mixture of isomers) |  |  |  |  |  |  |  |  |  |  |  |  |  |  |  | inactive | inactive | Activity (Mus musculus [17]): Active; Activity (Mus musculus [18]): Active
2 | CNC(=O)[C@H]1O[C@@H](n2cnc3c(NCc4cccc(I)c4)nc(Cl)nc32)[C@H](O)[C@@H]1O |  |  |  |  |  |  |  |  |  |  |  |  |  |  |  | inactive | inactive | 

Further lines, with some results ahead:

Row | Ki (Adenosine receptor A1 [1]) [nM] | EC50 (Adenosine receptor A1 [3]) [nM] | EC50 (Adenosine receptor A2b) [nM] | Ki (Adenosine receptor A2a [4]) [nM] | Activity [5] [%] | Ki (Adenosine receptor A3 [6]) [nM] | Efficacy [7] [%] | EC50 (Adenosine receptor A2a [8]) [nM] | EC50 (Adenosine receptor A3 [9]) [nM] | Ki (Adenosine receptor A3 [11]) [nM] | Efficacy (Adenosine receptor A2a [13]) [%] | Ratio Ki [14] | Compound | Ratio Ki [2] | Ratio Ki (Homo sapiens [10]) | Ratio Ki (Homo sapiens [12]) | Activity (Mus musculus [15]) | Activity (Mus musculus [16]) | also measured
3 | 0.438 | 7.73 | 637 | 112 | 81 | 0.575 | > 90 | 16.6 | 3.53 | 65.2 | > 90 | 1.3 | CCn1nnc([C@H]2O[C@@H](n3cnc4c(NCC5CC5)ncnc43)[C@H](O)[C@@H]2O)n1 | 110 to 114 | 196 | 256 |  |  | 
4 | 3.73 | 147 | 1100 | 74 | 86 | 1.2 | > 90 | 14.4 | 12.5 | 9.26 | > 90 | 0.32 | CCn1nnc([C@H]2O[C@@H](n3cnc4c(NCc5cccc(F)c5)ncnc43)C(O)C2O)n1 (single isomer, unassigned) | 7.7 | 62 | 20 |  |  | 
5 |  |  |  |  |  |  |  |  |  | 2.53 |  |  | CCn1nnc([C@H]2O[C@@H](n3cnc4c(NCc5cccc(I)c5)nc(Cl)nc43)[C@H](O)[C@@H]2O)n1 |  |  |  |  |  | logP [19]: 4.06; Activity (Mus musculus [20]): inactive

Source: ChEMBL document CHEMBL4049451, “Exploring the Role of N6-Substituents in Potent Dual Acting 5'-C-Ethyltetrazolyladenosine Derivatives: Synthesis, Binding, Functional Assays, and Antinociceptive Effects in Mice ∇” (J Med Chem, 2017)
